Measured values published in ChEMBL document CHEMBL4406859, “Antitumor and antiviral activities of 4-substituted 1,2,3-triazolyl-2,3-dibenzyl-L-ascorbic acid derivatives” (Eur J Med Chem, 2019).
Calls of active or inactive are those of the source. The calls are words filed in the database; no cut-off is given here.

Experiments:
Cytomegalovirus [1] = assay: Antiviral activity against Cytomegalovirus Davis infected in human HELF cells assessed as reduction in virus-induced cytopathogenicity incubated for 7 days by Giemsa staining based microscopic analysis; assay type: functional, organism-based; details: Human betaherpesvirus 5, Davis, 168 h
How it was run: (§1)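 Confluent HEL fibroblasts infected with CMV (Davis or AD-169) at 100 PFU/well for 2 h. Residual virus removed, then medium with graded compound concentrations added (duplicate). Incubated 7 days at 37 °C. Cytopathogenicity scored microscopically after ethanol fixation and Giemsa staining. EC50 read from plots of % cytopathogenicity versus concentration.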

Influenza A virus [2] = assay: Antiviral activity against Influenza A virus (A/Ned/378/05(H1N1)) infected in dog MDCK cells assessed as reduction in virus-induced cytopathogenicity incubated for 7 days by microscopic analysis; assay type: functional, organism-based
SW-620 = assay: Antiproliferative activity against human SW620 cells assessed as reduction in cell viability incubated for 72 hrs by MTT assay; assay type: functional, cell-based; details: SW-620, 72 h
How it was run: (§2)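 Cells (ATCC) grown in DMEM with 10 FBS, penicillin/streptomycin, 2 mM glutamine, 37 °C, 5 CO2. 5000 cells/well seeded; after 24 h, freshly prepared dilutions at five concentrations (0.01–100 μM) added for 72 h. MTT read-out; absorbance converted to percentage growth by NIH formulas. Two experiments in quadruplicate; IC50 by linear regression.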

Influenza A virus H3N2 [3] = assay: Antiviral activity against Influenza A virus (A/HK/7/87(H3N2)) infected in dog MDCK cells assessed as reduction in virus-induced cytopathogenicity incubated for 7 days by MTS assay; assay type: functional, organism-based; details: A/Hong Kong/7/1987(H3N2)
Influenza A virus [4] = assay: Antiviral activity against Influenza A virus (A/Ned/378/05(H1N1)) infected in dog MDCK cells assessed as reduction in virus-induced cytopathogenicity incubated for 7 days by MTS assay; assay type: functional, organism-based
Influenza B virus [5] = assay: Antiviral activity against Influenza B virus (B/Ned/537/05) infected in dog MDCK cells assessed as reduction in virus-induced cytopathogenicity incubated for 7 days by microscopic analysis; assay type: functional, organism-based
HFF = assay: Cytotoxicity against human HFF cells assessed as reduction in cell viability incubated for 72 hrs by MTT assay; assay type: cell-based; how it was run: as §2
Human alphaherpesvirus 2 = assay: Antiviral activity against Herpes simplex virus 2 G infected in human HELF cells assessed as reduction in virus-induced cytopathogenicity incubated for 7 days by microscopic analysis; assay type: functional, organism-based
Influenza A virus H3N2 [6] = assay: Antiviral activity against Influenza A virus (A/HK/7/87(H3N2)) infected in dog MDCK cells assessed as reduction in virus-induced cytopathogenicity incubated for 7 days by microscopic analysis; assay type: functional, organism-based; details: A/Hong Kong/7/1987(H3N2)
[7] = Cytotoxicity against human HELF cells assessed as reduction in cell viability incubated for 3 days by coulter counter method; assay type: cell-based; details: 72 h
How it was run: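 HEL cells seeded at 5 x 10^3/well and allowed to proliferate 24 h, then exposed to graded compound concentrations for 3 days at 37 °C. Cell number counted with a Coulter counter.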

HCT-116 = assay: Antiproliferative activity against human HCT116cells assessed as reduction in cell viability incubated for 72 hrs by MTT assay; assay type: functional, cell-based; details: HCT-116, 72 h; how it was run: as §2
Cytomegalovirus [8] = assay: Antiviral activity against Cytomegalovirus AD169 infected in human HELF cells assessed as reduction in virus-induced cytopathogenicity incubated for 7 days by Giemsa staining based microscopic analysis; assay type: functional, organism-based; details: Human betaherpesvirus 5, AD169, HELF, 168 h; how it was run: as §1
CFPAC-1 = assay: Antiproliferative activity against human CFPAC-1 cells assessed as reduction in cell viability incubated for 72 hrs by MTT assay; assay type: functional, cell-based; details: Homo sapiens, CFPAC-1, 72 h; read-out: IC50; how it was run: as §2
MCF7 = assay: Antiproliferative activity against human MCF7 cells assessed as reduction in cell viability incubated for 72 hrs by MTT assay; assay type: functional, cell-based; details: MCF7, 72 h; how it was run: as §2
HepG2 = assay: Antiproliferative activity against human HepG2 cells assessed as reduction in cell viability incubated for 72 hrs by MTT assay; assay type: functional, cell-based; details: HepG2, 72 h; how it was run: as §2
Human coronavirus 229E = assay: Antiviral activity against Human coronavirus 229E infected in human HELF cells assessed as reduction in virus-induced cytopathogenicity incubated for 7 days by microscopic analysis; assay type: functional, organism-based
Coxsackievirus B4 = assay: Antiviral activity against Human coxsackievirus B4 infected in vero cells assessed as reduction in virus-induced cytopathogenicity incubated for 7 days by microscopic analysis; assay type: functional, organism-based
Human alphaherpesvirus 1 [9] = assay: Antiviral activity against Herpes simplex virus 1 TK-KOS-ACV infected in human HELF cells assessed as reduction in virus-induced cytopathogenicity incubated for 7 days by microscopic analysis; assay type: functional, organism-based
A549 = assay: Antiproliferative activity against human A549 cells assessed as reduction in cell viability incubated for 72 hrs by MTT assay; assay type: functional, cell-based; details: A549, 72 h; how it was run: as §2
[10] = Cytotoxicity against human HELF cells assessed as minimum cytotoxic concentration by observing alteration in cell morphology incubated for 3 days by microscopic analysis; assay type: cell-based; details: HELF cells
How it was run: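 Read-out is the minimum cytotoxic concentration (MCC): the lowest compound concentration giving a microscopically detectable change in cell morphology. Measured on confluent human embryonic lung (HEL) fibroblast cultures exposed to a range of compound concentrations.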

Reovirus sp. = assay: Antiviral activity against Reovirus infected in vero cells assessed as reduction in virus-induced cytopathogenicity incubated for 7 days by microscopic analysis; assay type: functional, organism-based
Human adenovirus 2 = assay: Antiviral activity against Human adenovirus 2 infected in human HELF cells assessed as reduction in virus-induced cytopathogenicity incubated for 7 days by microscopic analysis; assay type: functional, organism-based
Sindbis virus = assay: Antiviral activity against Sindbis virus infected in vero cells assessed as reduction in virus-induced cytopathogenicity incubated for 7 days by microscopic analysis; assay type: functional, organism-based
Human alphaherpesvirus 3 [11] = assay: Antiviral activity against thymidine kinase positive Varicella zoster virus infected in human HELF cells assessed as reduction in virus-induced cytopathogenicity incubated for 7 days by Giemsa staining based microscopic analysis; assay type: functional, organism-based; details: Human alphaherpesvirus 3, HELF, 168 h
HeLa = assay: Antiproliferative activity against human HeLa cells assessed as reduction in cell viability incubated for 72 hrs by MTT assay; assay type: functional, cell-based; how it was run: as §2
Human alphaherpesvirus 1 [12] = assay: Antiviral activity against Herpes simplex virus 1 KOS infected in human HELF cells assessed as reduction in virus-induced cytopathogenicity incubated for 7 days by microscopic analysis; assay type: functional, organism-based; details: strain KOS
Influenza B virus [13] = assay: Antiviral activity against Influenza B virus (B/Ned/537/05) infected in dog MDCK cells assessed as reduction in virus-induced cytopathogenicity incubated for 7 days by MTS assay; assay type: functional, organism-based
Human alphaherpesvirus 3 [14] = assay: Antiviral activity against thymidine kinase deficient Varicella zoster virus infected in human HELF cells assessed as reduction in virus-induced cytopathogenicity incubated for 7 days by Giemsa staining based microscopic analysis; assay type: functional, organism-based; details: Human alphaherpesvirus 3, HELF, 168 h

| Structure (SMILES) | EC50 (Cytomegalovirus [1]) [µM] | Activity (Influenza A virus [2]) | IC50 (SW-620) [µM] | Activity (Influenza A virus H3N2 [3]) | Activity (Influenza A virus [4]) | Activity (Influenza B virus [5]) | IC50 (HFF) [µM] | Activity (Human alphaherpesvirus 2) | Activity (Influenza A virus H3N2 [6]) | CC50 [7] [µM] | IC50 (HCT-116) [µM] | EC50 (Cytomegalovirus [8]) [µM] | IC50 (CFPAC-1) [µM] | IC50 (MCF7) [µM] | IC50 (HepG2) [µM] | Activity (Human coronavirus 229E) | Activity (Coxsackievirus B4) | Activity (Human alphaherpesvirus 1 [9]) | IC50 (A549) [µM] | MCC at 72 h [10] [µM] | also measured |
| --- | --- | --- | --- | --- | --- | --- | --- | --- | --- | --- | --- | --- | --- | --- | --- | --- | --- | --- | --- | --- | --- |
| CC(C)(C)c1cn(C/C=C2\OC(=O)C(OCc3ccccc3)=C2OCc2ccccc2)nn1 | 5.2 | inactive | 20.7 | inactive | inactive | inactive | 49.9 | inactive | inactive | 55.5 | 47.3 | 8.94 | > 100 | 4.93 | 62.2 | inactive | inactive | inactive | 5.25 | 100 | Activity (Reovirus sp.): inactive; Activity (Human adenovirus 2): inactive; Activity (Sindbis virus): inactive; EC50 (Human alphaherpesvirus 3 [11]): 11.7 µM; IC50 (HeLa): > 100 µM; Activity (Human alphaherpesvirus 1 [12]): inactive; Activity (Influenza B virus [13]): inactive; EC50 (Human alphaherpesvirus 3 [14]): 10 µM |
| O=C1O/C(=C\Cn2cc(-c3cccc(O)c3)nn2)C(OCc2ccccc2)=C1OCc1ccccc1 | 8.94 | inactive | 69.8 | inactive | inactive | inactive | 42.6 | inactive | inactive | 11.1 | 63.6 | 9.36 | 33.7 | 27.8 | 61.7 | inactive | inactive | inactive | 23.3 | 100 | Activity (Reovirus sp.): inactive; Activity (Human adenovirus 2): inactive; Activity (Sindbis virus): inactive; EC50 (Human alphaherpesvirus 3 [11]): 11.6 µM; IC50 (HeLa): 74.8 µM; Activity (Human alphaherpesvirus 1 [12]): inactive; Activity (Influenza B virus [13]): inactive; EC50 (Human alphaherpesvirus 3 [14]): 14.7 µM |
| O=C1O/C(=C\Cn2cc(-c3ccc(Br)cc3)nn2)C(OCc2ccccc2)=C1OCc1ccccc1 | 8.94 | inactive | > 100 | inactive | inactive | inactive | > 100 | inactive | inactive | > 100 | > 100 | > 100 | > 100 | > 100 | > 100 | inactive | inactive | inactive | > 100 | > 100 | Activity (Reovirus sp.): inactive; Activity (Human adenovirus 2): inactive; Activity (Sindbis virus): inactive; EC50 (Human alphaherpesvirus 3 [11]): 44.7 µM; IC50 (HeLa): 24.3 µM; Activity (Human alphaherpesvirus 1 [12]): inactive; Activity (Influenza B virus [13]): inactive; EC50 (Human alphaherpesvirus 3 [14]): > 100 µM |
